Data set [1] addresses T1, CYP19 (aromatase) (Homo sapiens, UniProt P11511).
T1 sequence (P11511 whole entry): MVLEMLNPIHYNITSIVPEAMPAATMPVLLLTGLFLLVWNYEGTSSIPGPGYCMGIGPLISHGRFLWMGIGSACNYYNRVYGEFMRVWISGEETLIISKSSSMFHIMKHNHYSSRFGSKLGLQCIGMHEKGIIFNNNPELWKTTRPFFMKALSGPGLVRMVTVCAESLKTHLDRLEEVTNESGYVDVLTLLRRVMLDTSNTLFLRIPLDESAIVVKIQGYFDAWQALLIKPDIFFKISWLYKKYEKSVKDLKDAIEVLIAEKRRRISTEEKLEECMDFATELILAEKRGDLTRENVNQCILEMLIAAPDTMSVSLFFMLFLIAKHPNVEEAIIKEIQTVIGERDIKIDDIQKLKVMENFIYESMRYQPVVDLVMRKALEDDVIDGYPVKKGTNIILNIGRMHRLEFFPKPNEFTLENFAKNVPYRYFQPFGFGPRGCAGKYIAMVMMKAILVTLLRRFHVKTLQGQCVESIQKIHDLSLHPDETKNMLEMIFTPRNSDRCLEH
Put plainly: Inhibition of microsomal CYP19 in human placenta using [1beta-3H]-androstenedione as substrate at 2 uM by 3H2O method relative to control. As to conditions: placental microsomes, probe [1beta-3H]-androstenedione. The method in brief:
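Human placental microsomes as the CYP19 source, with [1β-3H]androstenedione at 500 nM. Activity read by 3H2O release. Compound at 2 μM. Percent inhibition is the mean of at least three experiments (deviations <25%); values ≤5% are not significant.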

For data set [2], the target named is T2, Cytochrome P450 11B2, mitochondrial (Homo sapiens, UniProt P19099).
T2 sequence (P19099 whole entry): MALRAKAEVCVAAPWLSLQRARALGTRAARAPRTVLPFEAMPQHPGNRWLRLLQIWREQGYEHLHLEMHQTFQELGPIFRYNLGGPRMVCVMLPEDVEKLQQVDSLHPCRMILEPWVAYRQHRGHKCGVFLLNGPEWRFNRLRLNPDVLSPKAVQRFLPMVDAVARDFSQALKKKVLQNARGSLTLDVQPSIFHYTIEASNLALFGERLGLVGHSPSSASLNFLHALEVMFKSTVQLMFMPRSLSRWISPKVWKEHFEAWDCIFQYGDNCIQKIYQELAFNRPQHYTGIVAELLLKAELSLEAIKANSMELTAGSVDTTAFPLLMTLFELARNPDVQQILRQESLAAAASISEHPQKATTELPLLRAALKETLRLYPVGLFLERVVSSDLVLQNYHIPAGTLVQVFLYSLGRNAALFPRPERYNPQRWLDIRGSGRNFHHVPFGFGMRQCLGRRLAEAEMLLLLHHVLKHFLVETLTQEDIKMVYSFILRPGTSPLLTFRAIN
Description: Inhibition of human CYP11B2 expressed in hamster V79MZh cells using [1,2-3H]-11-deoxycorticosterone as substrate. The class given is cell-based. An outline of the steps: (§1)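 V79MZh hamster fibroblasts expressing human CYP11B1 or CYP11B2 were incubated with [1,2-3H]-11-deoxycorticosterone (100 nM) plus inhibitor at a range of concentrations. The selectivity factor is IC50(CYP11B2)/IC50(CYP11B1).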

The nature of data set [3]: Half life in human plasma at 1 uM by LC-MS/MS analysis. The data set is classed as ADME, cell-free. An outline of the steps:
(§2)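 Compound at 1 μM in pooled heparinized plasma of the stated species, 37 °C, sampled at 0, 10, 30, 60 and 150 min. Proteins precipitated with 5 volumes of cold acetonitrile containing internal standard. Remaining compound quantified by LC-MS/MS to give half-life.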

Data set [4] addresses T3, Cytochrome P450 11B1, mitochondrial (Homo sapiens, UniProt P15538).
T3 sequence (P15538 whole entry): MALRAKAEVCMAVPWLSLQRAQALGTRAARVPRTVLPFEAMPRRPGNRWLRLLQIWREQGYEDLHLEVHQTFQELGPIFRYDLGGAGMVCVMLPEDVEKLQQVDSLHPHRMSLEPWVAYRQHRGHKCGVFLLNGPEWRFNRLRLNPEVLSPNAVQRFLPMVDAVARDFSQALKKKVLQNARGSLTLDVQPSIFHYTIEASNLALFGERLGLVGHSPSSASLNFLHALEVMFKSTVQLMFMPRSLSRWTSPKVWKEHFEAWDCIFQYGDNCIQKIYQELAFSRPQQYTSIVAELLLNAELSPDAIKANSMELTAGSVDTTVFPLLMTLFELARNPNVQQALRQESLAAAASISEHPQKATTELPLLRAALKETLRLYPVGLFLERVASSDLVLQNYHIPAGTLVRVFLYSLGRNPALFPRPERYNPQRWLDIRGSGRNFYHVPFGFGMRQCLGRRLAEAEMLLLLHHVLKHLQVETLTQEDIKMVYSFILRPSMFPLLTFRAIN
Put plainly: Inhibition of human CYP11B1 expressed in hamster V79MZh cells using [1,2-3H]-11-deoxycorticosterone as substrate. The class given is cell-based. An outline of the steps: as §1

Data set [5] is described as follows: Half life in rat plasma at 1 uM by LC-MS/MS analysis. The class given is ADME, cell-free. An outline of the steps: as §2
The species named for data set [6] is Homo sapiens. Put plainly: Selectivity factor, ratio of IC50 for human CYP11B2 to IC50 for human CYP11B1. An outline of the steps:
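V79MZh hamster fibroblasts expressing human CYP11B1 or CYP11B2 were incubated with [1,2-3H]-11-deoxycorticosterone (100 nM) plus inhibitor at a range of concentrations. […] The selectivity factor is IC50(CYP11B2)/IC50(CYP11B1).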

The nature of data set [7]: Half life in human liver S9 fraction at 1 uM by LC-MS/MS analysis. The class given is ADME, subcellular. The method in brief:
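Pooled human liver S9 fraction, 1 mg/mL, with 2 mM NADPH regenerating system, 1 mM UDPGA and 0.1 mM PAPS (phase I and II). Compound at 1 μM, 37 °C, sampled at 0, 5, 15 and 60 min. Stopped with cold acetonitrile containing internal standard. Remaining compound measured by LC-MS/MS and used to derive t1/2. Mean of more than three repeats.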

Data set [8] in a line: Half life in rat liver S9 fraction at 1 uM by LC-MS/MS analysis. The data set is classed as ADME, subcellular. The method in brief: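 Test compound at 1 μM with 1 mg/mL pooled rat liver S9, 2 mM NADPH regenerating system, 1 mM UDPGA and 0.1 mM PAPS (phase I and II), 37 °C. Sampled at 0, 5, 15 and 60 min and quenched with 2 volumes of cold acetonitrile containing internal standard. Remaining compound measured by LC-MS/MS to give t1/2 and CLint; mean of more than three repeats.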

Bounds are passed on as bounds.

Experimental findings from ChEMBL document CHEMBL2417547 (J Med Chem, 2013) are described below.

Molecule `Cc1cncc(Cc2ccc(-c3ccccc3)nc2)c1` registered an inhibition at 2 µM in data set [1] of 1%. Further, the values for the IC50 in data set [2] and in data set [4] were 33 nM and 2 nM, respectively. The half-life at 1 µM in data set [3] was over 2.5 h; in data set [5] it was over 2.5 h; in data set [7] it was over 2.5 h; in data set [8], 0.267 h. In data set [6], the Ratio IC50 is 15.1.

The inhibition is how much of the control response was suppressed. High values mean strong suppression, low ones little suppression. For orientation: IC50 means the concentration that gives 50% inhibition. The low end stands for inhibition by little substance, the high end for a need for much substance. The half-life is the time needed for the level to fall by half in the phase considered. The low end stands for fast loss, the high end for slow loss.
